Measured values pooled from the literature.
Target: Phosphatidylinositol 4,5-bisphosphate 3-kinase catalytic subunit beta isoform (PIK3CB, Homo sapiens, UniProt P42338)

| SMILES | observed | technique | tested at | remaining binding [%] |
| --- | --- | --- | --- | --- |
| Cc1cnc(Nc2ccc(C(=O)N3CCC(N4CCCC4)CC3)cc2)nc1-c1cc2ccccc2s1 | binding | competition with immobilised ligand | 1 µM | 99 |
| O=C(Nc1c[nH]nc1C(=O)NC1CCNCC1)c1cc(F)cc(F)c1 | binding | competition with immobilised ligand | 1 µM | 100 |
| COc1ncc2cc3ccccc3nc2c1C#N | cell-free assay | competition with immobilised ligand | 5 µM | 100 |
| COc1ccc2c(O[C@@H]3C[C@H]4C(=O)N[C@]5(C(=O)O)CC5/C=C\CCCCC[C@H](NC(=O)OC5CCCC5)C(=O)N4C3)cc(-c3csc(NC(=O)C(C)C)n3)nc2c1C (some centres unmarked) | cell-free assay | competition with immobilised ligand | 1 µM | 62 |
| O=C(NCCCN1CCOCC1)c1ccc(Nc2ncc(Cl)c(-c3ccc(Cl)s3)n2)cc1 | binding | competition with immobilised ligand | 1 µM | 99 |
| c1cnn2ncc(-c3ccnc(N4CCC45COC5)n3)c2c1 | binding | – | 1 µM | 62 |
| c1cncc(-c2cccc(Nc3nccc(NC4CCCCC4)n3)c2)c1 | binding | competition with immobilised ligand | 10 µM | 100 |
| CN(c1nccc(-c2cnn3ncccc23)n1)C1CC1 | binding | – | 1 µM | 100 |
| CS(=O)(=O)c1cc(C2(NC(=O)c3cncc4c3cnn4-c3ccc(F)cc3)CC2)ccn1 | cell-free assay | competition with immobilised ligand | 1 µM | 100 |
| C=CC(=O)N1CCC(C(=O)NCC(=O)N2CCN(c3nc(-c4cnc(N)nc4C(F)F)nc(N4CCOCC4)n3)CC2)CC1 | binding | competition with immobilised ligand | 1 µM | 0.05 |
| CN(C)c1nccc(-c2cnn3ncccc23)n1 | binding | – | 1 µM | 50 |
| CNCc1ccccc1-c1csc([C@H](C)Nc2nc(C)nc3cc(OC)c(OC)cc23)c1 | cell-free assay | competition with immobilised ligand | 1 µM | 89 |
| FC(F)(F)Oc1cccc(-c2cnc3ccc(-c4ccncc4)nn23)c1 | cell-free assay | competition with immobilised ligand | 5 µM | 48 |
| CCC(=N\O)/C(C)=C/c1ccc(F)cc1 | cell-free assay | competition with immobilised ligand | 1 µM | 99 |
| O=C(c1ccc(Nc2ncc(Cl)c(-c3cc4ccccc4s3)n2)cc1)N1CCC(N2CCCC2)CC1 | binding | competition with immobilised ligand | 1 µM | 100 |
| Nc1c(C(=O)NCc2ccc(C(=O)NCCCC3CCCCC3)cc2)cnn1-c1ccccc1 | cell-free assay | competition with immobilised ligand | 0.1 µM | 100 |
| COc1ccnn2ncc(-c3ccnc(N(C)C)n3)c12 | binding | – | 1 µM | 75 |
| CN(C)C(=O)Cn1cc(-c2nc(C3(c4ccc(-c5cnc(N)nc5)cc4)CC3)no2)cn1 | cell-free assay | competition with immobilised ligand | 1 µM | 96 |
| N[C@@H]1CCN(c2nccc(-c3cnn4ncccc34)n2)C1 | binding | – | 1 µM | 100 |
| CNC(=O)[C@@H]1CC[C@@H](n2c(-c3ccc4cnccc4c3)nc3ccc(C(=O)NCc4cccc(C(N)=O)c4)cc32)C1 | binding | competition with immobilised ligand | 1 µM | 100 |
